The source of these data is ChEMBL document CHEMBL1122297, “Stereospecific synthesis of chiral metabolites of ifosfamide and their determination in the urine” (J Med Chem, 1983).

Series [1] can be described thus: Active metabolite of ifosfamide determined in humans; A-Active. The format is ADME. Conditions: human; call rule not given here.
A short description of series [2]: Metabolite of ifosfamide determined in urine; NF-Not found. Particulars: human. The format is ADME, tissue-based.
Series [3] in a line: Portion of holoxan excreted in the form of the metabolite from 1500 mL of urine on day 9 was determined in embryonal rhabdomyosarcoma patients treated with ifosfamide. The format is ADME, tissue-based. Conditions: human, in vivo. An outline of the steps:
(§1)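 Patients received ifosfamide at 2 g per day for 10 days, and daily urine was collected. Urine from days 1 and 2 was dropped because it had been stored at room temperature. Solids were centrifuged off. Supernatant was examined by 31P NMR, and amounts were taken from the electronically integrated spectra.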

Series [4] in a line: Portion of holoxan excreted in the form of the metabolite from 1600 mL of urine on day 10 was determined in embryonal rhabdomyosarcoma patients treated with ifosfamide. The format is ADME, tissue-based. Conditions: human, in vivo. An outline of the steps: as §1
The nature of series [5]: Portion of holoxan excreted in the form of the metabolite from 1700 mL of urine on day 5 was determined in embryonal rhabdomyosarcoma patients treated with ifosfamide. The format is ADME, tissue-based. Conditions: human, in vivo. In short, it runs like this: as §1
Series [6] in a line: Portion of holoxan excreted in the form of the metabolite from 2310 mL of urine on day 4 was determined in embryonal rhabdomyosarcoma patients treated with ifosfamide. The format is ADME, tissue-based. Conditions: human, in vivo. An outline of the steps: as §1
Series [7] is described as follows: Percent ratio of the enantiomeric form (+)R extracted from the urine of alveolar rhabdomyosarcoma patients was determined. The format is ADME, tissue-based. Conditions: human. An outline of the steps:
(§2)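 Patients were dosed with ifosfamide at 2 g per day for 10 days. Solids were centrifuged out of the urine. The supernatant was extracted with chloroform and with ethyl acetate before the enantiomeric composition was determined, because signals of parent drug and metabolite overlapped in crude concentrated urine.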

Series [8] is described as follows: Percent ratio of the enantiomeric form (-)S extracted from the urine of alveolar rhabdomyosarcoma patients was determined. The format is ADME, tissue-based. Particulars: human. An outline of the steps:
as §2

Series [9] in a line: Percent ratio of the enantiomeric form (-)S extracted from the urine of embryonal rhabdomyosarcoma patients was determined. Conditions: human. The format is ADME, tissue-based. In short, it runs like this:
as §2

A short description of series [10]: Quantity of the metabolite found in the urine of the embryonal rhabdomyosarcoma patients treated with ifosfamide from 1200 mL of urine tested on day 3. The format is ADME, tissue-based. Particulars: human. An outline of the steps:
as §1

A short description of series [11]: Portion of holoxan excreted in the form of the metabolite from 1200 mL of urine on day 3 was determined in embryonal rhabdomyosarcoma patients treated with ifosfamide. The format is ADME. Conditions: human, in vivo. An outline of the steps: as §1
A short description of series [12]: Portion of holoxan excreted in the form of the metabolite from 1300 mL of urine on day 6 was determined in embryonal rhabdomyosarcoma patients treated with ifosfamide. The format is ADME. Particulars: human, in vivo. An outline of the steps:
as §1

Series [13] in a line: Portion of holoxan excreted in the form of the metabolite from 1300 mL of urine on day 8 was determined in embryonal rhabdomyosarcoma patients treated with ifosfamide. The format is ADME. Particulars: human, in vivo. In short, it runs like this: as §1
A short description of series [14]: Quantity of the metabolite found in the urine of the embryonal rhabdomyosarcoma patients treated with ifosfamide from 1200 mL of urine tested on day 7. Conditions: human. The format is ADME. In short, it runs like this:
as §1

The nature of series [15]: Quantity of the metabolite found in the urine of the embryonal rhabdomyosarcoma patients treated with ifosfamide from 1300 mL of urine tested on day 6. The format is ADME. Conditions: human. An outline of the steps: as §1
A short description of series [16]: Quantity of the metabolite found in the urine of the embryonal rhabdomyosarcoma patients treated with ifosfamide from 1300 mL of urine tested on day 8. The format is ADME, tissue-based. Conditions: human. An outline of the steps: as §1
Series [17] in a line: Quantity of the metabolite found in the urine of the embryonal rhabdomyosarcoma patients treated with ifosfamide from 1500 mL of urine tested on day 9. Particulars: human. The format is ADME. An outline of the steps: as §1
The nature of series [18]: Quantity of the metabolite found in the urine of the embryonal rhabdomyosarcoma patients treated with ifosfamide from 1600 mL of urine tested on day 10. The format is ADME. Particulars: human. In short, it runs like this:
as §1

Series [19] can be described thus: Quantity of the metabolite found in the urine of the embryonal rhabdomyosarcoma patients treated with ifosfamide from 1700 mL of urine tested on day 5. Conditions: human. The format is ADME. An outline of the steps:
as §1

Series [20] can be described thus: Quantity of the metabolite found in the urine of the embryonal rhabdomyosarcoma patients treated with ifosfamide from 2310 mL of urine tested on day 4. Particulars: human. The format is ADME. In short, it runs like this:
as §1

Series [21] is described as follows: Percent ratio of the enantiomeric form (+)R extracted from the urine of embryonal rhabdomyosarcoma patients was determined. The format is ADME. Conditions: human. An outline of the steps: as §2
Series [22] can be described thus: Portion of holoxan excreted in the form of the metabolite from 1200 mL of urine on day 7 was determined in embryonal rhabdomyosarcoma patients treated with ifosfamide. The format is ADME. Conditions: human, in vivo. An outline of the steps: as §1

Take `O=P(O)(NCCCl)NCCCl` [PALIFOSFAMIDE]: the Activity entry in series [1] was “Active”; in [2] it was “Not found”.
For `O=P1(NCCCl)OCCCN1CCCl` (stereo not drawn) [IFOSFAMIDE], the Excretion in [3] came out at 100%; in [4], 61%; in series [5] it was 40.2%; in series [6] it was 65.5%; in [11], 39.8%; in series [12] it was 91.5%. For the same molecule, the Excretion is on record as 61.7% in [13] and 74% in series [22]. Also, the Extraction in series [7] is given as 57%; in series [8], 43%; in [9], 45%; in series [21], 55%. For the same molecule, the Quantity was determined as 348 mg in series [10]; 432 mg in series [14]; 500 mg in series [15]; 494 mg in series [16]; 1100 mg in [17]; 421 mg in series [18]. Further, the Quantity amounted to 200 mg in series [19] and 442 mg in series [20].
For the molecule `O=C1CCOP(=O)(NCCCl)N1CCCl` (stereo not drawn) [4-KETOIFOSFAMIDE], the Excretion in series [3] came to 100%; in series [4] it was 61%; in series [5], 40.2%; in series [6] it was 65.5%; in series [11], 39.8%; in series [12], 91.5%. Also, the Excretion stood at 61.7% in series [13] and 74% in [22]. The Quantity came out at 44 mg in series [10]; 84 mg in [14]; 136 mg in series [15]; 78 mg in series [16]; 24 mg in series [17]; 66 mg in series [18]. In addition, the Quantity is 81 mg in [19] and 34 mg in series [20].
`O=CCCOP(=O)(NCCCl)NCCCl`: the results for the Activity result in series [1] and in series [2] were “Active” and “Not found”, respectively.
For the molecule `NP1(=O)OCCCN1CCCl` (stereo not drawn), the Excretion is 100% in series [3]; 61% in series [4]; 40.2% in [5]; 65.5% in series [6]; 39.8% in series [11]; 91.5% in [12]. The Excretion in series [13] was 61.7%; in series [22], 74%. The Extraction in series [7] was 13%; in [8], 87%; in series [9], 73%; in series [21] it was 27%. Also, the Quantity in [10] turned out to be 64 mg; in [14] it was 180 mg; in series [15], 243 mg; in series [16], 130 mg; in [17], 231 mg; in series [18], 160 mg. For the same molecule, the Quantity in series [19] is recorded as 95 mg; in [20], 163 mg.
As to `O=P1(NCCCl)NCCCO1` (stereo not drawn), the Excretion in series [3] is 100%; in [4] it was 61%; in [5] it was 40.2%; in series [6], 65.5%; in series [11], 39.8%; in series [12], 91.5%. Moreover, the Excretion in series [13] came to 61.7%; in series [22], 74%. For the same molecule, the Extraction amounted to 72% in [7], 28% in [8], 55% in series [9] and 45% in series [21]. Besides, the Quantity was found to be 198 mg in series [10]; 348 mg in series [14]; 434 mg in series [15]; 338 mg in [16]; 310 mg in [17]; 320 mg in series [18]. In addition, the Quantity worked out at 258 mg in series [19] and 432 mg in [20].
With `O=P1(NCCCl)OCCC(O)N1CCCl` (stereo not drawn) [ALDOIFOSFAMIDE], the results for the Activity entry in [1] and in series [2] were “Active” and “Not found”, respectively.
Turning to `O=C(O)CCOP(=O)(NCCCl)NCCCl`, the Excretion was 100% in [3]; 61% in series [4]; 40.2% in series [5]; 65.5% in series [6]; 39.8% in series [11]; 91.5% in series [12]. Moreover, the Excretion in [13] is 61.7%; in [22] it was 74%. Also, the Quantity was 70 mg in series [10]; 312 mg in series [14]; 348 mg in [15]; 56 mg in [16]; 186 mg in series [17]; 130 mg in series [18]. For the same molecule, the results for the Quantity in [19] and in series [20] were 70 mg and 62 mg, respectively.
